Activity calls are given as the source filed them. The rule behind the calls is not given here.
How the values were obtained:
[1] = target: Cystic fibrosis transmembrane conductance regulator (Homo sapiens, UniProt P13569, H148Q); test: Activation of human CFTR expressed in FRT cells co-expressing YFP H148Q mutant assessed as increase in forskolin-stimulated iodide influx measured after 10 mins by fluorescence assay; assay type: cell-based
Outline: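 FRT cells stably coexpressing human wild-type CFTR and YFP-H148Q, near-confluent; washed with PBS, then 10 min in PBS with test compound and 125 nM forskolin. YFP fluorescence recorded 2 s baseline and 12 s after iodide addition (final 140 mM). Iodide influx rates fitted to concentration–response curves for EC50.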

[2] = target: Cystic fibrosis transmembrane conductance regulator (Homo sapiens, UniProt P13569); test: Activation of human CFTR expressed in forskolin-stimulated basolateral membrane permeabilized FRT cells assessed as increase in short-circuit current amplitude after 30 mins by voltage clamp method; assay type: cell-based
Outline: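 Short-circuit current in FRT cells expressing human wild-type CFTR grown on porous filters, with a transepithelial chloride gradient and permeabilized basolateral membrane. Low-concentration forskolin added first, then cumulative activator concentrations, finally 10 μM CFTRinh-172. EC50 from concentration–response, mean ± SEM, n = 3.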

[3] = Effect on cAMP levels in Fischer rat thyroid cells at 10 uM incubated for 10 mins by immunoassay; assay type: ADME, cell-based; details: thyroid cell
Outline: (§1)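 FRT cells incubated 10 min with 10 μM compound, without or with 90 nM forskolin, then cellular cAMP measured. Positive controls: forskolin 100 nM and 20 μM, forskolin + IBMX (20 μM + 100 μM). Mean ± SEM, n = 4.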

[4] = Effect on forskolin-stimulated cAMP levels in Fischer rat thyroid cells at 10 uM incubated for 10 mins by immunoassay; assay type: ADME, cell-based; details: thyroid cell; outline: as §1
Homo sapiens [5] = species: Homo sapiens; test: Activation of calcium-activated chloride channel in human HT29 cells co-expressing YFP at 10 uM after 10 mins presence of iodide by fluorescence assay; assay type: cell-based
Homo sapiens [6] = species: Homo sapiens; test: Inhibition of calcium-activated chloride channel in human HT29 cells co-expressing YFP assessed as reduction in ATP-stimulated calcium levels at 10 uM preincubated for 10 mins followed by ATP addition in presence of iodide by fluorescence assay; assay type: cell-based
[7] = target: T1, Anoctamin-1 (Homo sapiens) (UniProt Q5XXA6); test: Inhibition of human TMEM16A expressed in FRT cells co-expressing YFP assessed as decrease in iodide influx at 10 uM measured after 10 mins in presence of ATP by fluorescence assay; assay type: cell-based
T1 sequence (whole entry): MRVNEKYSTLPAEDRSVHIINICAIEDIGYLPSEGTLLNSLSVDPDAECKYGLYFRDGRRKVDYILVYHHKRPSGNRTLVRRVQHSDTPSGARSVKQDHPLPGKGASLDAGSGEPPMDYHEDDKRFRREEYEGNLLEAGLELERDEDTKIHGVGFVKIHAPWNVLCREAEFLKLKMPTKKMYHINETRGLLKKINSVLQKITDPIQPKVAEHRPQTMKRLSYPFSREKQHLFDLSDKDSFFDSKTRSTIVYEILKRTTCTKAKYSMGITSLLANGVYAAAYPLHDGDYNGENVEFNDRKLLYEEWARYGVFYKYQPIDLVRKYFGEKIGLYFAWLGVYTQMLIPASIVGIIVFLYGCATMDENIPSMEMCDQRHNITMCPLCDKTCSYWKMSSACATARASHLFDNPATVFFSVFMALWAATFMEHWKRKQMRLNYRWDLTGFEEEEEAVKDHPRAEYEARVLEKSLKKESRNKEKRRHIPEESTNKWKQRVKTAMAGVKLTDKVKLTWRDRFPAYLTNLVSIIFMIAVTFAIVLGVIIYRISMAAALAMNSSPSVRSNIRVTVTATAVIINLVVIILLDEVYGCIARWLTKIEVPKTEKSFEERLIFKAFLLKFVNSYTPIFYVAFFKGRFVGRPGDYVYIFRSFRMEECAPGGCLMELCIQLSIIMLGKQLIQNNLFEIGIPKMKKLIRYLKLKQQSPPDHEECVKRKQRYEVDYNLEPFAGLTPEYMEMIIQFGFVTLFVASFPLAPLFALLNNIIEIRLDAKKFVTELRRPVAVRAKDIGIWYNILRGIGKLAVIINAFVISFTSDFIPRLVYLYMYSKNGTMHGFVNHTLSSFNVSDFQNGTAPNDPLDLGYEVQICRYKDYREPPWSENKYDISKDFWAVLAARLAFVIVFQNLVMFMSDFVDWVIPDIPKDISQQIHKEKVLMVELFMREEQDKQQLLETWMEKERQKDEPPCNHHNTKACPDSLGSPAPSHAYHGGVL
Outline: (§2)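 FRT cells coexpressing YFP and TMEM16A; continuous single-well YFP fluorescence for 2 s before and 12 s after addition of iodide solution (final 140 mM iodide). Activation read with iodide alone, inhibition with iodide plus ATP; compound at 10 μM. Iodide influx rate calculated from fluorescence quenching.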

[8] = target: T1, Anoctamin-1 (Homo sapiens); test: Activation of human TMEM16A expressed in FRT cells co-expressing YFP assessed as increase in iodide influx at 10 uM measured after 10 mins by fluorescence assay; assay type: cell-based; outline: as §2
Mus musculus [9] = test: Suppression of constipation in po dosed loperamide-induced CD1 mouse acute constipation model assessed as normalization of pellet number administered 1 hr prior to loperamide addition measured after 3 hrs; assay type: functional
Outline: (§3)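 CD1 mice, 8–10 weeks; compound or vehicle (saline, 5% DMSO, 10% Kolliphor HS 15) given orally at 0, 0.1, 0.3, 1, 3 or 10 mg/kg 1 h before loperamide 0.3 mg/kg ip. Stool collected 3 h in metabolic cages; weight, pellet count and water content (wet/dry weights). Mean ± SEM, 4 mice per group.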

Mus musculus [10] = test: Suppression of constipation in po dosed loperamide-induced CD1 mouse acute constipation model assessed as normalization of stool water content administered 1 hr prior to loperamide addition measured after 3 hrs; assay type: functional; outline: as §3
[11] = Elevation of cytoplasmic calcium levels in Fischer rat thyroid cells at 10 uM after 5 mins by Fluo-4 based fluorescence assay; details: thyroid cell

Sequence of Cystic fibrosis transmembrane conductance regulator (Homo sapiens, UniProt P13569, H148Q) (P13569 whole entry, looked up, stated change not applied): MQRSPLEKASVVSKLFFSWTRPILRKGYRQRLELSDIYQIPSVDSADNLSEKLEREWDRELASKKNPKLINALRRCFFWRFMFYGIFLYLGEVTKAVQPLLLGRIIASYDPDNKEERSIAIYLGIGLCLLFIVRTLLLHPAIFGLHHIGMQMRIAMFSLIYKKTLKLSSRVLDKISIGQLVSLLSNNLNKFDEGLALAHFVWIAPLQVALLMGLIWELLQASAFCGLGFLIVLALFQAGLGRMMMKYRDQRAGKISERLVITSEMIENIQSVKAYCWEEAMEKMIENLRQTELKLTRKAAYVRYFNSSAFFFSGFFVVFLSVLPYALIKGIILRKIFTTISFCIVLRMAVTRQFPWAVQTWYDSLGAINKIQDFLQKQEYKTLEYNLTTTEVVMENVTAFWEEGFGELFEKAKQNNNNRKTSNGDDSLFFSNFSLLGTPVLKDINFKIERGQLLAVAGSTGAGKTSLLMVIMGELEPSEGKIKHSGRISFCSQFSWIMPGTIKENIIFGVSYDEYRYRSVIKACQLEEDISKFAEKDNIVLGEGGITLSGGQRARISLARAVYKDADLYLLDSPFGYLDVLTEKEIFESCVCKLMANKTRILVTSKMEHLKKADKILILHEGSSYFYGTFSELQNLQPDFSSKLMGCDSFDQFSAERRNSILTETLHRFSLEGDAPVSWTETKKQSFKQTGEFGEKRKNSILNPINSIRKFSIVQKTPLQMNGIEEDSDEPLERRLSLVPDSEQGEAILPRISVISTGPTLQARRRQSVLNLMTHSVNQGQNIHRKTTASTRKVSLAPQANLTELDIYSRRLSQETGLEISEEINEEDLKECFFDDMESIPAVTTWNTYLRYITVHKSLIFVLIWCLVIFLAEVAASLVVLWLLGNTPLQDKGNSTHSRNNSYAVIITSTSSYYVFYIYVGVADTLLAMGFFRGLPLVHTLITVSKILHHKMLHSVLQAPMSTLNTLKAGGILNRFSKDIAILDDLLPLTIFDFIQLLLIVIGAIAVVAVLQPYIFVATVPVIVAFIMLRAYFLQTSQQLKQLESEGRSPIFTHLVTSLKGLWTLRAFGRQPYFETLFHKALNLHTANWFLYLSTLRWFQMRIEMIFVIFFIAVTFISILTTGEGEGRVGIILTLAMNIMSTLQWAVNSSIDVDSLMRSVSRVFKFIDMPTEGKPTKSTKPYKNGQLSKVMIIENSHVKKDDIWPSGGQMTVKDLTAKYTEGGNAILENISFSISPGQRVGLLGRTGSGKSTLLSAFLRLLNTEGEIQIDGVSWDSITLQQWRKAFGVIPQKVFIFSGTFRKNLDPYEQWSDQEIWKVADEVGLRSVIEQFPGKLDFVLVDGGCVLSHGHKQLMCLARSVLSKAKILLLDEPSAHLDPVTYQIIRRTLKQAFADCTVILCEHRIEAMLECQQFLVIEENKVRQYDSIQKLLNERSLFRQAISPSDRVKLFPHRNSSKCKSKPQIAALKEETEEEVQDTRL

SMILES	EC50 ([1]; read-out: EC50) [µM]	further results
O=C(O)c1ccc([N+](=O)[O-])c(-c2nc3ccccc3n(Cc3ccccc3)c2=O)c1	> 10	–
O=c1[nH]c2ccccc2nc1-c1cccc([N+](=O)[O-])c1	> 10	–
N#Cc1cccc(-c2nc3ccccc3n(Cc3ccccc3)c2=O)c1	1	–
O=c1c(-c2cccc([N+](=O)[O-])c2)nc2cc(Cl)c(Cl)cc2n1Cc1ccccc1	> 10	–
O=c1c(-c2cccc([N+](=O)[O-])c2)nc2ccccc2n1Cc1ccccc1	–	Activity [2]: Dose-dependent effect; Activity [3]: Non-Toxic; Activity [4]: Non-Toxic; Activity (Homo sapiens [5]): inactive; inhibition (Homo sapiens [6]): inactive; inhibition [7]: inactive; Activity [8]: inactive; ED50 (Mus musculus [9]): < 1 mg/kg; ED50 (Mus musculus [10]): < 1 mg/kg; Activity [11]: Non-Toxic
O=c1c(-c2cccc([N+](=O)[O-])c2)nc2ccccc2n1Cc1cccc2ccccc12	–	EC50 [1]: Not Active
O=c1c(-c2cccc([N+](=O)[O-])c2)nc2ccc(Br)cc2n1Cc1ccccc1	–	EC50 [1]: Not Active
Cc1cc2nc(-c3cccc([N+](=O)[O-])c3)c(=O)n(Cc3ccccc3)c2cc1C	> 10	–
O=c1c(-c2cccc([N+](=O)[O-])c2)nc2cc(F)c(F)cc2n1Cc1ccccc1	> 10	–

Continued, in another order:

EC50 ([1]; read-out: EC50) [µM]	SMILES	further results
9.9	COC(=O)c1ccc([N+](=O)[O-])c(-c2nc3ccccc3n(Cc3ccccc3)c2=O)c1	–
> 10	Cc1cccc2nc(-c3cccc([N+](=O)[O-])c3)c(=O)n(Cc3ccccc3)c12	–
> 10	Cn1c(=O)c(-c2cccc([N+](=O)[O-])c2)nc2ccccc21	–
0.01	O=c1c(-c2cccc([N+](=O)[O-])c2)nc2ccccc2n1Cc1cccs1	Activity [2]: Dose-dependent effect; EC50 [2]: 70 nM
0.82	CC(=O)Nc1ccc([N+](=O)[O-])cc1-c1nc2cccc3c2n(c1=O)CCO3	–
> 10	Nc1ccc(C(=O)O)cc1-c1nc2ccccc2n(Cc2ccccc2)c1=O	–
> 10	Nc1ccc([N+](=O)[O-])cc1-c1nc2cccc3c2n(c1=O)C(c1ccccc1)CO3 (centres undefined)	–
> 10	O=[N+]([O-])c1ccc2nc3n(Cc4ccccc4)c4ccc(C(F)(F)F)cc4nc-3c2c1	–
> 10	Fc1ccc2nc3n(Cc4ccccc4)c4ccc(C(F)(F)F)cc4nc-3c2c1	–
